Source: ChEMBL document CHEMBL4257579, “Analogs of penfluridol as chemotherapeutic agents with reduced central nervous system activity” (Bioorg Med Chem Lett, 2018)

Key:
[1] = target: Sodium-dependent dopamine transporter (Homo sapiens, UniProt Q01959); assay: Displacement of [3H]WIN35428 from human DAT expressed in HEK cells by radioligand binding assay; format: cell-based
[2] = target: T1, 5-hydroxytryptamine receptor 1A (Homo sapiens) (UniProt P08908); assay: Displacement of [3H]-Way100635 from human 5HT1A receptor expressed in stable CHO cell membranes by radioligand binding assay relative to control; set-up: concentration or dose not given beside the values; settings: concentration not given here
T1 sequence (whole entry): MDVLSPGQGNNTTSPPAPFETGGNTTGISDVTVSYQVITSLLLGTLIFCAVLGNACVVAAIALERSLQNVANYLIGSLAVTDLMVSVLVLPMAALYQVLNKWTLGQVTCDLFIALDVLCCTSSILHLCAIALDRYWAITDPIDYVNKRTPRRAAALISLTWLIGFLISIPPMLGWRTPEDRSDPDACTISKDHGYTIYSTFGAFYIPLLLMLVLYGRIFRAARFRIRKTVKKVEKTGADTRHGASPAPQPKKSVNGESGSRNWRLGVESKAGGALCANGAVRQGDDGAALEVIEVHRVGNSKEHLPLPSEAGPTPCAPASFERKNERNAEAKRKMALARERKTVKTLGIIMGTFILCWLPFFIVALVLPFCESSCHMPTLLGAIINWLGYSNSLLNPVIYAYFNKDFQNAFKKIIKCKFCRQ

[3] = target: 5-hydroxytryptamine receptor 6 (Homo sapiens, UniProt P50406); assay: Displacement of [3H]LSD from human 5-HT6 receptor expressed in HEK cells by radioligand binding assay relative to control; format: cell-based; set-up: concentration or dose not given beside the values; settings: concentration not given here
D(1A) dopamine receptor [4] = target: T2, D(1A) dopamine receptor (Homo sapiens, UniProt P21728); assay: Displacement of [3H]SCH23390 from human dopamine D1 receptor expressed in HEK293T cells by radioligand binding assay relative to control; format: cell-based; set-up: concentration or dose not given beside the values; settings: concentration not given here
[5] = system: Lewis lung carcinoma cell line; assay: Cytotoxicity against mouse LLC cells harboring […] assessed as reduction in cell viability after 24 hrs by MTT assay; format: functional, cell-based
Procedure, shortened: (§1)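 Cells exposed to compounds; viability read at 24, 48 and 72 h. Every experiment run in triplicate.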

[6] = target: 5-hydroxytryptamine receptor 1D (Homo sapiens, UniProt P28221); assay: Displacement of [3H]5-CT from human 5-HT1D receptor expressed in HEK293T cells by radioligand binding assay; format: cell-based
Histamine H2 receptor = Histamine H2 receptor (Homo sapiens, UniProt P25021); assay: Displacement of [3H]Cimetidine from human H2 receptor expressed in HEK cells by radioligand binding assay relative to control; format: cell-based; set-up: concentration or dose not given beside the values; settings: concentration not given here
MDA-MB-231 [7] = assay: Cytotoxicity against human MDA-MB-231 cells assessed as reduction in cell viability after 24 hrs by MTT assay; format: functional, cell-based; settings: MDA-MB-231, 24 h; procedure, shortened: as §1
MDA-MB-231 [8] = assay: Cytotoxicity against human MDA-MB-231 cells assessed as reduction in cell viability after 72 hrs by MTT assay; format: functional, cell-based; settings: MDA-MB-231, 72 h; procedure, shortened: as §1
Mu-type opioid receptor = Mu-type opioid receptor (Homo sapiens, UniProt P35372); assay: Displacement of [3H]DAMGO from human MOR expressed in HEK cells by radioligand binding assay; format: cell-based
[9] = target: T3, Kappa-type opioid receptor (Homo sapiens, UniProt P41145); assay: Displacement of [3H]U69593 from KOR (unknown origin) expressed in HEK cells by radioligand binding assay relative to control; format: cell-based; set-up: concentration or dose not given beside the values; settings: concentration not given here
[10] = target: Delta-type opioid receptor (Homo sapiens, UniProt P41143); assay: Displacement of [3H]DADLE from human DOR expressed in HEK cells by radioligand binding assay; format: cell-based
[11] = target: 5-hydroxytryptamine receptor 2A (Homo sapiens, UniProt P28223); assay: Displacement of [3H]Ketanserin from 5-HT2A receptor (unknown origin) by radioligand binding assay relative to control; set-up: concentration or dose not given beside the values; settings: concentration not given here
[12] = target: T4, 5-hydroxytryptamine receptor 2C (Homo sapiens) (UniProt P28335); assay: Displacement of [3H]Mesulergine from human 5-HT2C receptor expressed in HEK293FlpIN cells by radioligand binding assay relative to control; format: cell-based; set-up: concentration or dose not given beside the values; settings: concentration not given here
T4 sequence (whole entry): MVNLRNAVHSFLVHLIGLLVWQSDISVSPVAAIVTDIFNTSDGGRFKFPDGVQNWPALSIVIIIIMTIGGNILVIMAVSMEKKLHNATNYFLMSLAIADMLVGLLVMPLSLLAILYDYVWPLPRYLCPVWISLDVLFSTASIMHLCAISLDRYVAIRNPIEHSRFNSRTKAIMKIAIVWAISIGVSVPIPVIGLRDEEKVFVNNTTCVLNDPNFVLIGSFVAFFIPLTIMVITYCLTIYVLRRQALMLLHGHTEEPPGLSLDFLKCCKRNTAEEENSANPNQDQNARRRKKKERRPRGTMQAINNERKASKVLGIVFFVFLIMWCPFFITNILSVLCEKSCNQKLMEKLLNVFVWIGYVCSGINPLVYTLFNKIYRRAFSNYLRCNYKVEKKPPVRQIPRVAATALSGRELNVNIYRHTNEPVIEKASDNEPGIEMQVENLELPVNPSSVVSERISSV

[13] = target: T3, Kappa-type opioid receptor; assay: Displacement of [3H]U69593 from KOR (unknown origin) expressed in HEK cells by radioligand binding assay; format: cell-based
D(1A) dopamine receptor [14] = target: T2, D(1A) dopamine receptor; assay: Displacement of [3H]SCH23390 from human dopamine D1 receptor expressed in HEK293T cells by radioligand binding assay; format: cell-based
D(4) dopamine receptor = target: T5, D(4) dopamine receptor (Homo sapiens, UniProt P21917); assay: Displacement of [3H]N-methylspiperone from human dopamine D4 receptor by radioligand binding assay
T5 sequence (P21917 whole entry): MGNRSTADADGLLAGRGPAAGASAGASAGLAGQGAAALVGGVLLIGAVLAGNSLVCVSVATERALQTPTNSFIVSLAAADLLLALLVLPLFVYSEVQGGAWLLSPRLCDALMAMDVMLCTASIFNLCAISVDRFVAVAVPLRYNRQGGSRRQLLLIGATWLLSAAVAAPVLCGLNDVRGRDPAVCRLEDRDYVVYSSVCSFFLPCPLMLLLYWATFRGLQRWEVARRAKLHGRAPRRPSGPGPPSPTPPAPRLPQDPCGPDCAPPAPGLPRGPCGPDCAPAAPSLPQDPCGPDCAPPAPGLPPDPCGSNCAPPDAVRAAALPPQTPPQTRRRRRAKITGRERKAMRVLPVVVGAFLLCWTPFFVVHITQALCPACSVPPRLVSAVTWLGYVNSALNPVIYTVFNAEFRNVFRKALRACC

[15] = target: T6, 5-hydroxytryptamine receptor 1A (Homo sapiens, UniProt P08908); assay: Displacement of [3H]-Way100635 from human 5HT1A receptor expressed in stable CHO cell membranes by radioligand binding assay
T6 sequence (P08908 whole entry): T1 sequence (whole entry)

D(3) dopamine receptor [16] = target: T7, D(3) dopamine receptor (Homo sapiens, UniProt P35462); assay: Displacement of [3H]N-methylspiperone from human dopamine D3 receptor expressed in HEK293T cells by radioligand binding assay; format: cell-based
[17] = target: T8, D(4) dopamine receptor (Homo sapiens) (UniProt P21917); assay: Displacement of [3H]N-methylspiperone from human dopamine D4 receptor by radioligand binding assay relative to control; set-up: concentration or dose not given beside the values; settings: concentration not given here
T8 sequence (whole entry): T5 sequence (P21917 whole entry)

D(3) dopamine receptor [18] = target: T7, D(3) dopamine receptor; assay: Displacement of [3H]N-methylspiperone from human dopamine D3 receptor expressed in HEK293T cells by radioligand binding assay relative to control; format: cell-based; set-up: concentration or dose not given beside the values; settings: concentration not given here
[19] = target: 5-hydroxytryptamine receptor 2B (Homo sapiens, UniProt P41595); assay: Displacement of [3H]LSD from human 5-HT2B receptor expressed in HEK cells by radioligand binding assay relative to control; format: cell-based; set-up: concentration or dose not given beside the values; settings: concentration not given here
Chain of 5-hydroxytryptamine receptor 2B (P41595 whole entry): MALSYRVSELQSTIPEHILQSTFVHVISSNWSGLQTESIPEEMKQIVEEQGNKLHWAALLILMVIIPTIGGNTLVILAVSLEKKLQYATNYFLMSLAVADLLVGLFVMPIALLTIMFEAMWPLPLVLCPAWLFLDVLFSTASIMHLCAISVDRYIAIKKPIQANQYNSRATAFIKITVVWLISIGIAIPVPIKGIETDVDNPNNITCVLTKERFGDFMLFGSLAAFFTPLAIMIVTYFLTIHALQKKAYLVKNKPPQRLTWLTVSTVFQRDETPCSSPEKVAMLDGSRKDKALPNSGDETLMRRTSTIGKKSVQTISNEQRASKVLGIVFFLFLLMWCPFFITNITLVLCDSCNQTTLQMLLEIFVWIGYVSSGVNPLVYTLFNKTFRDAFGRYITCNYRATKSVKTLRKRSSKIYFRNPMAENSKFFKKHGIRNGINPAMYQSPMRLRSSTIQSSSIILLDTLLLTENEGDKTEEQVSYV

Chain of Histamine H2 receptor (P25021 whole entry): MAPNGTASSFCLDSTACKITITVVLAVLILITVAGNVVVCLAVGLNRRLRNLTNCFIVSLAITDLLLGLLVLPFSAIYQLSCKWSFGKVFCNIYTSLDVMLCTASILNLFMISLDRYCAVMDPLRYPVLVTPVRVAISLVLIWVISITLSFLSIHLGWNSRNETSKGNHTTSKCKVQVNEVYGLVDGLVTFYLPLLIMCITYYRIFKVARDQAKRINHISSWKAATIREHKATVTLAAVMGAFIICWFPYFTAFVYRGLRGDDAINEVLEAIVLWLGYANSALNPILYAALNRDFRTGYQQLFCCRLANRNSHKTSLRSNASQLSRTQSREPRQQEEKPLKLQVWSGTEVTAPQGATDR
T2 sequence (P21728 whole entry): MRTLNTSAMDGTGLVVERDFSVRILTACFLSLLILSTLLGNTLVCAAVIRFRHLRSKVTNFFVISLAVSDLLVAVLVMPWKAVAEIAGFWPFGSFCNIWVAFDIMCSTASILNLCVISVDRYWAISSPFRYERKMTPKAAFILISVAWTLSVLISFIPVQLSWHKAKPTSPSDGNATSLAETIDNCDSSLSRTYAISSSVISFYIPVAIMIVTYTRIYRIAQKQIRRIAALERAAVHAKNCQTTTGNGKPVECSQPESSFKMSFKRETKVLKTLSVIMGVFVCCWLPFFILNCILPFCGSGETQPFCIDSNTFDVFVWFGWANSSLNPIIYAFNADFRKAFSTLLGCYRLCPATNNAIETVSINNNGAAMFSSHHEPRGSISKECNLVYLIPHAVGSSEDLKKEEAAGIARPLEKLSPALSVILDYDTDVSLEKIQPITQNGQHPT
Chain of 5-hydroxytryptamine receptor 1D (P28221 whole entry): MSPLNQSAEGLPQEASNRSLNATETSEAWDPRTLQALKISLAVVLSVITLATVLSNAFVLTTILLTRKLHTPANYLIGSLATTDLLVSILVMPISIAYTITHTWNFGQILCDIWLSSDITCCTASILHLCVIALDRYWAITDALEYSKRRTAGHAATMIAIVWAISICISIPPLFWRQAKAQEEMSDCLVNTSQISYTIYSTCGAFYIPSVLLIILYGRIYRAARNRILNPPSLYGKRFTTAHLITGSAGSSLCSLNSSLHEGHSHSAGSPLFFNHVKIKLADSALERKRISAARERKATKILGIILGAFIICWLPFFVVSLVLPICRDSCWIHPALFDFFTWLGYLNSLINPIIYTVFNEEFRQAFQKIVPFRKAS
Chain of Delta-type opioid receptor (P41143 whole entry): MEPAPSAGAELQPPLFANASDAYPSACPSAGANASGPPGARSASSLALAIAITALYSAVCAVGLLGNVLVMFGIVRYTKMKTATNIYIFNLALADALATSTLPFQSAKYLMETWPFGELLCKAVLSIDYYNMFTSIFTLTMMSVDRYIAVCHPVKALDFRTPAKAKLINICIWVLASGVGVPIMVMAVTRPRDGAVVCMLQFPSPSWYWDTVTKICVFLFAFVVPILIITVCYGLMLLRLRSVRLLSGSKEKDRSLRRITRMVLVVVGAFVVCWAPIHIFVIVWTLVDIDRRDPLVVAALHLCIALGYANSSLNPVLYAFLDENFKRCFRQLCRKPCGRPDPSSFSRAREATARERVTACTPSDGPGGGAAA
Chain of 5-hydroxytryptamine receptor 6 (P50406 whole entry): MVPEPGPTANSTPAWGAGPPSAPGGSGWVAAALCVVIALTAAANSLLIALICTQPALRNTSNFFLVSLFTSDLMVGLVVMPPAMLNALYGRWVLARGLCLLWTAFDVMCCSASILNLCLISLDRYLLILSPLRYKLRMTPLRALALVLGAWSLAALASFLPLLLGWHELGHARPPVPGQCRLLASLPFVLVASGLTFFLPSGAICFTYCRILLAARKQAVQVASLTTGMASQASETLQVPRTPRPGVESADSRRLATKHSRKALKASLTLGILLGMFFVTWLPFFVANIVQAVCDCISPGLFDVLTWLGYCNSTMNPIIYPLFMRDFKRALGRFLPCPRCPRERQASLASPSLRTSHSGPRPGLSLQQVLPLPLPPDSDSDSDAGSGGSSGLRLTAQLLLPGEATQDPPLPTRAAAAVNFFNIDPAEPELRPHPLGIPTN
T7 sequence (P35462 whole entry): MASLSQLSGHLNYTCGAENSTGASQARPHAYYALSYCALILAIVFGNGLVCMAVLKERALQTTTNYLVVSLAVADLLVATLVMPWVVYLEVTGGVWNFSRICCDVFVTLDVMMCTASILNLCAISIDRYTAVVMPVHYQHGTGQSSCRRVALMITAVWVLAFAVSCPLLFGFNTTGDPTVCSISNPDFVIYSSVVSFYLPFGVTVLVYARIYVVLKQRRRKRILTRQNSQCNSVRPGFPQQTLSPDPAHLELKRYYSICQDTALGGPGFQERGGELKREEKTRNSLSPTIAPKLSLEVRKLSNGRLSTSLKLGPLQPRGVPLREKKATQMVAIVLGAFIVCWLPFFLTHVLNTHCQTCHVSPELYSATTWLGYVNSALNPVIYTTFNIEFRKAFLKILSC
Chain of Sodium-dependent dopamine transporter (Q01959 whole entry): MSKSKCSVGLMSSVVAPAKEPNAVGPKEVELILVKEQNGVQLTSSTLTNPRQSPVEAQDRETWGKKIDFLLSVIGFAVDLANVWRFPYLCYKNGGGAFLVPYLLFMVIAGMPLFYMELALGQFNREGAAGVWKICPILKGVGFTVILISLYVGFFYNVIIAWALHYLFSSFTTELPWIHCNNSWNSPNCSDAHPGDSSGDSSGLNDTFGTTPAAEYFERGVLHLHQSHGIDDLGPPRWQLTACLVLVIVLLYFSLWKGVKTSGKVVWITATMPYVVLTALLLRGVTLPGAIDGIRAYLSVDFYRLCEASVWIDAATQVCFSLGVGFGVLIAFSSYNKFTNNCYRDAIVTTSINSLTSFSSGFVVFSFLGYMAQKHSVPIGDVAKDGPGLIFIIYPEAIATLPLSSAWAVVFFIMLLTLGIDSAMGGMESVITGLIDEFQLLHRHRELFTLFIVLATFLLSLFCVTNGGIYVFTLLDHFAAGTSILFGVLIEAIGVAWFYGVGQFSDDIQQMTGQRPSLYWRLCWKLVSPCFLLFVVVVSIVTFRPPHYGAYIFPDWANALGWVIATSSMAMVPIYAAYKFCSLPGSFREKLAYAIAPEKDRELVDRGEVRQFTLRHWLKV
Chain of Mu-type opioid receptor (P35372 whole entry): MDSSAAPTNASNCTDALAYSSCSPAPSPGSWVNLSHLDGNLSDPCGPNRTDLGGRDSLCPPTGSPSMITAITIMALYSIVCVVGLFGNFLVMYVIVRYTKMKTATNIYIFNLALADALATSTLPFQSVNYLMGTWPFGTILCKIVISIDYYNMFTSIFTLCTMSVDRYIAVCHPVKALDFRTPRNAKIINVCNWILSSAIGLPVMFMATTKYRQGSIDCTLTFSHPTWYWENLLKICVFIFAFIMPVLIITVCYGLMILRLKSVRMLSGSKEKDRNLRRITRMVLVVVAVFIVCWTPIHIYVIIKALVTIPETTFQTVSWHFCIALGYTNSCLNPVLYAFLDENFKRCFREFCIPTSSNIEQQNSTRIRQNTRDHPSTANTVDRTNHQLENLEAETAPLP
T3 sequence (P41145 whole entry): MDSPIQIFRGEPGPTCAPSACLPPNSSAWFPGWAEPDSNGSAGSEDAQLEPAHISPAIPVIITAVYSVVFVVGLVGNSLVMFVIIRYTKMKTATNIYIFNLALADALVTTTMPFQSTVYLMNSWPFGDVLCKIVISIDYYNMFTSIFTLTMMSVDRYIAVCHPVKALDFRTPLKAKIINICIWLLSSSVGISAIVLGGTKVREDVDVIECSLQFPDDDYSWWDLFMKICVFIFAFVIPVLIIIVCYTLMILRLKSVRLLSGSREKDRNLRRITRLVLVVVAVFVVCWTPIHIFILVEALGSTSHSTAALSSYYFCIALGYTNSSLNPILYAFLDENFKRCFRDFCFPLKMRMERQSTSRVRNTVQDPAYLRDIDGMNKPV
Chain of 5-hydroxytryptamine receptor 2A (P28223 whole entry): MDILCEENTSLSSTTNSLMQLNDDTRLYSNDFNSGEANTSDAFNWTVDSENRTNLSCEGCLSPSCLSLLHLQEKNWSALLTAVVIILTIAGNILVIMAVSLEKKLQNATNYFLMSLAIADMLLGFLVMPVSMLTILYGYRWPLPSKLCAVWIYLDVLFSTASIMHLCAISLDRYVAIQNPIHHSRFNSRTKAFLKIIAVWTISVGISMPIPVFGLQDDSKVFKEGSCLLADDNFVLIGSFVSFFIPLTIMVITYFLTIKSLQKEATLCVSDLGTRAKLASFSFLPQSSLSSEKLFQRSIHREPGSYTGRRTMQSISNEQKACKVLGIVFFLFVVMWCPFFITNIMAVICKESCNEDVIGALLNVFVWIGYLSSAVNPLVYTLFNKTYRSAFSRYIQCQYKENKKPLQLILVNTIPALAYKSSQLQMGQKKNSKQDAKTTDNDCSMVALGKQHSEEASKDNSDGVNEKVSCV

| Compound | Ki [1] [µM] | inhibition [2] [%] | inhibition [3] [%] | inhibition (D(1A) dopamine receptor [4]) [%] | IC50 [5] [µM] | Ki ([6]; read-out: Ki) [µM] | inhibition (Histamine H2 receptor) [%] | IC50 (MDA-MB-231 [7]) [µM] | IC50 (MDA-MB-231 [8]) [µM] | Ki (Mu-type opioid receptor) [µM] | inhibition [9] [%] | inhibition [11] [%] | inhibition [12] [%] | Ki [13] [µM] | Ki (D(4) dopamine receptor) [µM] | Ki [15] [µM] | Ki (D(3) dopamine receptor [16]) [µM] | inhibition [17] [%] | inhibition (D(3) dopamine receptor [18]) [%] | inhibition [19] [%] | further results |
| --- | --- | --- | --- | --- | --- | --- | --- | --- | --- | --- | --- | --- | --- | --- | --- | --- | --- | --- | --- | --- | --- |
| OC1(c2ccc(Cl)c(C(F)(F)F)c2)CCN(CCCCC(c2ccc(F)cc2)c2ccc(F)cc2)CC1 | 0.529 | 85 | 80 | 92.6 | 5.6 | 0.844 | 94 | 5.3 | 4.8 | 0.356 | 96 | 96.3 | 89 | 2.67 | 0.385 | 1.39 | 0.209 | 96.9 | 95.7 | 93.3 | Ki ([10]; read-out: Ki): 1.41 µM; Ki (D(1A) dopamine receptor [14]): 0.798 µM |
| COc1ccc(N(CCCCN2CCC(O)(c3ccc(Cl)c(C(F)(F)F)c3)CC2)c2ccc(OC)cc2)cc1 | 0.622 | 57.3 | 50 | 56.6 | 6.3 | 10 |  | 8.1 | 5.4 to 7.1 | 8.25 | 65.8 | 94.1 | 72.6 | 10 | 0.459 | 10 | 0.437 | 73 | 65.1 | 77.5 | Ki ([10]; read-out: Ki): 10 µM; Ki (D(1A) dopamine receptor [14]): 10 µM |
| OC1(c2ccc(Cl)c(C(F)(F)F)c2)CCN(CCCC=C(c2ccc(F)cc2)c2ccc(F)cc2)CC1 |  | 71.2 | 54.4 |  | 15.6 |  | 82.6 | 23.9 | 9.6 | 0.328 | 80.9 | 91.5 | 77.2 | 1.02 | 1.64 | 1.36 | 0.552 | 87.8 | 87.1 | 91.8 | Ki [6]: Not Active |
| OC1(c2ccc(Cl)c(C(F)(F)F)c2)CCN(CCCCN(c2ccc(F)cc2)c2ccc(F)cc2)CC1 | 10 | 82.2 | 68 | 77.9 | 10.8 | 1.07 |  | 11.3 | 9.2 | 10 | 70.3 | 92.6 | 77.5 | 10 | 10 | 1.09 | 0.782 | 86.1 | 82.5 | 82.4 | Ki ([10]; read-out: Ki): 10 µM; Ki (D(1A) dopamine receptor [14]): 10 µM |
| OC1(c2ccc(Cl)c(C(F)(F)F)c2)CCN(CCCCCc2ccc(F)cc2)CC1 |  | 77.2 | 24.7 |  | 26.9 | 4.43 | 69.2 | 19.4 | 9.8 | 0.536 | 78.3 | 68.5 | 57.7 | 1.7 | 0.132 | 0.901 |  | 89.2 | 77.8 |  | Ki [10]: Not Active |
| OC1(c2ccc(Cl)c(C(F)(F)F)c2)CCN(CCCC(c2ccc(F)cc2)c2ccc(F)cc2)CC1 [PENFLURIDOL] | 1.71 | 100 | 96 | 96.5 | 6 | 3.56 | 98.4 | 6.1 | 5.1 | 0.867 | 94.6 | 95.2 | 95.3 |  |  | 0.356 | 0.136 | 77.6 | 98.2 | 97.3 | Ki ([10]; read-out: Ki): 1.71 µM; Ki (D(1A) dopamine receptor [14]): 0.147 µM |
